Reference: ChEMBL document CHEMBL4014298, “Discovery of a series of 8-(1-phenylpyrrolidin-2-yl)-6-carboxamide-2-morpholino-4H-chromen-4-one as PI3Kβ/δ inhibitors for the treatment of PTEN-deficient tumours” (Bioorg Med Chem Lett, 2017)

Experiments:
[1] = target: Phosphatidylinositol 4-kinase beta (Homo sapiens, UniProt Q9UBF8); test: Inhibition of human PIK4Cbeta (1 to 801 residues) by ADP Glo HTS assay
Method in brief: (§1)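 Lipid kinase selectivity assessed in a 15-kinase panel (Dundee University lipid kinase panel), IC50 determined.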

[2] = target: Phosphatidylinositol 3-kinase regulatory subunit beta (Homo sapiens, UniProt O00459); test: Inhibition of human PI3K p85beta (1 to 724 residues) by ADP Glo HTS assay; method in brief: as §1
Sequence of Phosphatidylinositol 3-kinase regulatory subunit beta (O00459 whole entry, the tested form may be a part): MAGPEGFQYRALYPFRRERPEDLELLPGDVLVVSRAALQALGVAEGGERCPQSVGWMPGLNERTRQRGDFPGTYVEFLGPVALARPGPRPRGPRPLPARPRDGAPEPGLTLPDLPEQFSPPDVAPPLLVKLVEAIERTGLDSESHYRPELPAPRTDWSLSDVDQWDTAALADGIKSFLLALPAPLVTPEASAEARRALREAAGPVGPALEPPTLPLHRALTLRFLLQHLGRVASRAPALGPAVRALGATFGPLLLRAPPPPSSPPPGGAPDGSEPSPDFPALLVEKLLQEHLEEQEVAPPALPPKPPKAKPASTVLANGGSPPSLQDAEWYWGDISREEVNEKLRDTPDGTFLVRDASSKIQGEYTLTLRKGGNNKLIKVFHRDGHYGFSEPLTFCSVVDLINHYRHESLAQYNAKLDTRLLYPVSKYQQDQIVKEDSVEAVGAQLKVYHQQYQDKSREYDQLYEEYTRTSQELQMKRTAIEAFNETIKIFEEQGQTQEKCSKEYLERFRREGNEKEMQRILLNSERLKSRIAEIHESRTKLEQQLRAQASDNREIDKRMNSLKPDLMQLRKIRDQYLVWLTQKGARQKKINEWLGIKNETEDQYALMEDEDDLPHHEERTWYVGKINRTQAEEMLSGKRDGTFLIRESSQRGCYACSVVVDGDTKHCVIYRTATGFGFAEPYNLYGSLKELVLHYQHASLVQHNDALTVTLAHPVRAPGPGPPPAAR

[3] = Fraction unbound in mouse plasma; assay type: ADME, cell-free
Method in brief: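 Plasma protein binding in mouse, dog or human plasma, reported as fraction unbound (%).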

[4] = target: T1, Phosphatidylinositol 4,5-bisphosphate 3-kinase catalytic subunit delta isoform (Homo sapiens, UniProt O00329); test: Inhibition of recombinant human PI3Kdelta using PIP2 as substrate preincubated for 20 mins followed by substrate addition measured after 80 mins in presence of ATP by Kinase Glo luminescence assay
T1 sequence (O00329 whole entry): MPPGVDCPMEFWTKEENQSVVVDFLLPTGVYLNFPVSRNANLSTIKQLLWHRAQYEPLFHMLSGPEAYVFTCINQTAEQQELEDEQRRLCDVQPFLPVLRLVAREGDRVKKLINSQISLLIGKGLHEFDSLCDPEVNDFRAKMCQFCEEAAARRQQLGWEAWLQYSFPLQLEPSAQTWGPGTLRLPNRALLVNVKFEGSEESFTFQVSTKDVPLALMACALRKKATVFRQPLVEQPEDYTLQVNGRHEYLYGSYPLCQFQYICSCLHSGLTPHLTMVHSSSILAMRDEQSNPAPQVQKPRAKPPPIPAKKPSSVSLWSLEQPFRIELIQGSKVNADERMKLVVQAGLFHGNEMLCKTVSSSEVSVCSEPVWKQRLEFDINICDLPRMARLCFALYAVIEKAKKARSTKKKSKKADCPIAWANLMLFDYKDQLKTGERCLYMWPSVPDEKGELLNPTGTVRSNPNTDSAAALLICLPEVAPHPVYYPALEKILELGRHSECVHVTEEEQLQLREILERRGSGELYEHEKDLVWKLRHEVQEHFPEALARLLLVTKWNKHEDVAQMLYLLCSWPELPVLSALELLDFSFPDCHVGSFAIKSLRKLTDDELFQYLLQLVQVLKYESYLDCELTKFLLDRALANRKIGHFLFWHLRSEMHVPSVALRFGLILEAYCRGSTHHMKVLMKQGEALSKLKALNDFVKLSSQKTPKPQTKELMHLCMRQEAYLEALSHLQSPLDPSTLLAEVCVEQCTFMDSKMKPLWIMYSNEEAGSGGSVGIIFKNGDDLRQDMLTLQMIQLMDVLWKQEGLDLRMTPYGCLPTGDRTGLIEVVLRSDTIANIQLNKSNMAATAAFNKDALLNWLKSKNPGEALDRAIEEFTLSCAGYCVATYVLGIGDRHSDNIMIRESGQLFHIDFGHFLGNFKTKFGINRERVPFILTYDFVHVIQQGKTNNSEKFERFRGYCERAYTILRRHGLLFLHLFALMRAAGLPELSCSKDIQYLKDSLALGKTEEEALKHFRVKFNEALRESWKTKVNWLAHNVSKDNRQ

Choline kinase alpha = Choline kinase alpha (Homo sapiens, UniProt P35790); test: Inhibition of human CHKalpha (1 to 457 residues) by ADP Glo HTS assay; method in brief: as §1
Sequence of Choline kinase alpha (P35790 whole entry, the tested form may be a part): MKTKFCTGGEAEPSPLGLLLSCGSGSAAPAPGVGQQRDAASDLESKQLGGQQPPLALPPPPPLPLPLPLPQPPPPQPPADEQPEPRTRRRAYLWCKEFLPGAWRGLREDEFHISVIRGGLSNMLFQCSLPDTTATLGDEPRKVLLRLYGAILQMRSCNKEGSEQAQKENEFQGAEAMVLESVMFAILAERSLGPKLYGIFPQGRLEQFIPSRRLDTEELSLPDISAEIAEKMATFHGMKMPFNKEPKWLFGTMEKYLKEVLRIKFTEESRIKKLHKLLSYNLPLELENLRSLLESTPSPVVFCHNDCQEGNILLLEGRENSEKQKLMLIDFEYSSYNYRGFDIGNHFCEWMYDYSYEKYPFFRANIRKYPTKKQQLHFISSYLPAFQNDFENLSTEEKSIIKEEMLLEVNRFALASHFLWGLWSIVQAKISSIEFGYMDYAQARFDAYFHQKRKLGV

Cytochrome P450 3A4 = Cytochrome P450 3A4 (Homo sapiens, UniProt P08684); test: Inhibition of CYP3A4 (unknown origin); assay type: ADME
Sequence of Cytochrome P450 3A4 (P08684 whole entry): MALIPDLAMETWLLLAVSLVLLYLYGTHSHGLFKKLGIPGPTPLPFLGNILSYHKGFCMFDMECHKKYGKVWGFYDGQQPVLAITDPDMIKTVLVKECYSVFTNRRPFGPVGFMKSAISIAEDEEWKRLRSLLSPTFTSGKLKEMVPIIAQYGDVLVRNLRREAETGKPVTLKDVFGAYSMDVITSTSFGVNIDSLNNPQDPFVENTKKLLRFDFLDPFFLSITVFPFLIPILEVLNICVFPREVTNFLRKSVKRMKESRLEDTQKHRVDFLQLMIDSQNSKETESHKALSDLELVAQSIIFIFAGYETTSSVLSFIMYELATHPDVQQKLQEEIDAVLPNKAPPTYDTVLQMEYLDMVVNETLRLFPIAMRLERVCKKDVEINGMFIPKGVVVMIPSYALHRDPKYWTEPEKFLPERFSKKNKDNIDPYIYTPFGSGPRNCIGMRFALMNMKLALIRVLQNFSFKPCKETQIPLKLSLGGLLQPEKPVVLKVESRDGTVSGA

[5] = Inhibition of PI3Kalpha mutant in human BT474 cells assessed as decrease in AKT phosphorylation at Thr308 after 2 hrs; assay type: cell-based; conditions: BT-474, 2 h
[6] = target: T1, Phosphatidylinositol 4,5-bisphosphate 3-kinase catalytic subunit delta isoform; test: Inhibition of PI3Kdelta in human JeKo1 B cells assessed as decrease in AKT phosphorylation at Ser473 measured after 1 hr; assay type: cell-based
[7] = target: Phosphatidylinositol 4,5-bisphosphate 3-kinase catalytic subunit alpha isoform (Homo sapiens, UniProt P42336, E542K); test: Inhibition of human PI3Kalpha (2 to 1068 residues)/p85 (1 to 724 residues) E542K mutant by ADP Glo HTS assay; method in brief: as §1
Sequence of Phosphatidylinositol 4,5-bisphosphate 3-kinase catalytic subunit alpha isoform (P42336 whole entry E542K, the tested form may be a part, canonical isoform): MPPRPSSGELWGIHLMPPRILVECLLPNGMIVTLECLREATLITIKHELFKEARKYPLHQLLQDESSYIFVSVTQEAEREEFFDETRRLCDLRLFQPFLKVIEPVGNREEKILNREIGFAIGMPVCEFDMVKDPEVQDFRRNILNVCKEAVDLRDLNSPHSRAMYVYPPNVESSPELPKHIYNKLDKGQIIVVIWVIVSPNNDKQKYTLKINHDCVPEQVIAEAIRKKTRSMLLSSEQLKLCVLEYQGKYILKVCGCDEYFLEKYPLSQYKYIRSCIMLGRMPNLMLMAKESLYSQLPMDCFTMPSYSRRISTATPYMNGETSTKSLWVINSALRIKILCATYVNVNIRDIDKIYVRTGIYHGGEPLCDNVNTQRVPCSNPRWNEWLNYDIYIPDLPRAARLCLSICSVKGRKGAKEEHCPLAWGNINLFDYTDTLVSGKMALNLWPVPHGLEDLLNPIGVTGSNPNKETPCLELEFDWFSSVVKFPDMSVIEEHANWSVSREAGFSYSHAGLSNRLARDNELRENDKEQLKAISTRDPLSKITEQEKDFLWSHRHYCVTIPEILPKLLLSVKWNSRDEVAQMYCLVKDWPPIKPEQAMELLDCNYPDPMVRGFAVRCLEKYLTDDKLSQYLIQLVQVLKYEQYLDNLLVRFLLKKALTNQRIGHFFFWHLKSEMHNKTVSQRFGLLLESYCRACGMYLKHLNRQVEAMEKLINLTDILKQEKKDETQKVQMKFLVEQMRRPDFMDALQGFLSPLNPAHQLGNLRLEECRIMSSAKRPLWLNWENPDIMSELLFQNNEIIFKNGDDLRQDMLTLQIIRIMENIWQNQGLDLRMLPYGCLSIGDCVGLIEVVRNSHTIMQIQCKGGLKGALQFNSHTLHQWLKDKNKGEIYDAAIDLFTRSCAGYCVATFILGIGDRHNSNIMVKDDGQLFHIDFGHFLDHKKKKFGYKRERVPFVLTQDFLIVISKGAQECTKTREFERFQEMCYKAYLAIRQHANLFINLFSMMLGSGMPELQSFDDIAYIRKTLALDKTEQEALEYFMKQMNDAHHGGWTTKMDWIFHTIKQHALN

[8] = target: Phosphatidylinositol 5-phosphate 4-kinase type-2 alpha (Homo sapiens, UniProt P48426); test: Inhibition of human PIP5K2alpha (1 to 406 residues) by ADP Glo HTS assay; method in brief: as §1
Sequence of Phosphatidylinositol 5-phosphate 4-kinase type-2 alpha (P48426 whole entry, the tested form may be a part): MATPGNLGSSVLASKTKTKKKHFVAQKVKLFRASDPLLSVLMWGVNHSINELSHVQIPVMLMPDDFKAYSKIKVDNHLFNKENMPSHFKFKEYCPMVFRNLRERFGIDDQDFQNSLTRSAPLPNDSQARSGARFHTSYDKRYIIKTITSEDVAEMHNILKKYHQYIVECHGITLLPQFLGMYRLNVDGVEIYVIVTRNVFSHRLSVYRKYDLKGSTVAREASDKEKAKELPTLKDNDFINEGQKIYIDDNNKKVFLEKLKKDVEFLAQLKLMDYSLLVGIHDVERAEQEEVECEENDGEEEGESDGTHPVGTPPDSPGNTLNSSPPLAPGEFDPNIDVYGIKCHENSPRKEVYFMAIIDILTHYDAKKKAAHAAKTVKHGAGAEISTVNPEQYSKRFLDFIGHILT

[9] = Oral bioavailability in dog blood at 10 umol/kg; assay type: ADME, organism-based, Canis lupus familiaris
[10] = Volume of distribution at steady state in dog blood at 4 umol/kg, iv or 10 umol/kg, po; assay type: ADME, organism-based, Canis lupus familiaris; conditions: read-out: Vdss
[11] = Intrinsic clearance in mouse hepatocytes assessed per million cells; assay type: ADME, cell-based, Hepatocyte; conditions: read-out: CLH
Method in brief: (§2)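 Intrinsic clearance measured in mouse or dog hepatocytes, expressed as CL_int in […].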

[12] = Intrinsic clearance in dog hepatocytes assessed per million cells; assay type: ADME, cell-based, Canis lupus familiaris, Hepatocyte; conditions: read-out: CLH; method in brief: as §2
[13] = target: Diacylglycerol kinase zeta (Homo sapiens, UniProt Q13574); test: Inhibition of human DGKzeta (1 to 929 residues) by ADP Glo HTS assay; method in brief: as §1
Sequence of Diacylglycerol kinase zeta (Q13574 whole entry, the tested form may be a part): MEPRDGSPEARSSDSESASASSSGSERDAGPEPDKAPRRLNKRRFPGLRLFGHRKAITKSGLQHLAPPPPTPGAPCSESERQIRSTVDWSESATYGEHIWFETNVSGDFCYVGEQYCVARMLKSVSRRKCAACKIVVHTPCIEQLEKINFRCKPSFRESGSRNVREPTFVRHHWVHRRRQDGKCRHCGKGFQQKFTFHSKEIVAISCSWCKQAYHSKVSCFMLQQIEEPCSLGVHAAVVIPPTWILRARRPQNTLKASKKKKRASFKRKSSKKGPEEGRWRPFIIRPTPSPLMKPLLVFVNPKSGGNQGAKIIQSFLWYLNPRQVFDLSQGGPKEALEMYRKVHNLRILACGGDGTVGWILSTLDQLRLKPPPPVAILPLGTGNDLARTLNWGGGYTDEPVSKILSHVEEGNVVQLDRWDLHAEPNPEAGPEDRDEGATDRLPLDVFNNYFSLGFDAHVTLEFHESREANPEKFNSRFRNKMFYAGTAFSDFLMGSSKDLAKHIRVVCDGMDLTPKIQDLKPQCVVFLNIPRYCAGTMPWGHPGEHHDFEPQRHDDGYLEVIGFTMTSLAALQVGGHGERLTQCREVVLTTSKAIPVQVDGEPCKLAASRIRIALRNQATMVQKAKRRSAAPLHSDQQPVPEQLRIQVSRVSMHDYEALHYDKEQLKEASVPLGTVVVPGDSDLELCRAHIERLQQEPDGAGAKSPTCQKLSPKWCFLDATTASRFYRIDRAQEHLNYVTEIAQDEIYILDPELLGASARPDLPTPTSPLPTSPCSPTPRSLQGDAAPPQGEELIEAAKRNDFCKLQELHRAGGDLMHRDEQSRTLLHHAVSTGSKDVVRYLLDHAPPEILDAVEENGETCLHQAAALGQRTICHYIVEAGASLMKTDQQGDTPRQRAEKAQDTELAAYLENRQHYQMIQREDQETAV

Sequence of Phosphatidylinositol 4-kinase beta (Q9UBF8 whole entry, the tested form may be a part): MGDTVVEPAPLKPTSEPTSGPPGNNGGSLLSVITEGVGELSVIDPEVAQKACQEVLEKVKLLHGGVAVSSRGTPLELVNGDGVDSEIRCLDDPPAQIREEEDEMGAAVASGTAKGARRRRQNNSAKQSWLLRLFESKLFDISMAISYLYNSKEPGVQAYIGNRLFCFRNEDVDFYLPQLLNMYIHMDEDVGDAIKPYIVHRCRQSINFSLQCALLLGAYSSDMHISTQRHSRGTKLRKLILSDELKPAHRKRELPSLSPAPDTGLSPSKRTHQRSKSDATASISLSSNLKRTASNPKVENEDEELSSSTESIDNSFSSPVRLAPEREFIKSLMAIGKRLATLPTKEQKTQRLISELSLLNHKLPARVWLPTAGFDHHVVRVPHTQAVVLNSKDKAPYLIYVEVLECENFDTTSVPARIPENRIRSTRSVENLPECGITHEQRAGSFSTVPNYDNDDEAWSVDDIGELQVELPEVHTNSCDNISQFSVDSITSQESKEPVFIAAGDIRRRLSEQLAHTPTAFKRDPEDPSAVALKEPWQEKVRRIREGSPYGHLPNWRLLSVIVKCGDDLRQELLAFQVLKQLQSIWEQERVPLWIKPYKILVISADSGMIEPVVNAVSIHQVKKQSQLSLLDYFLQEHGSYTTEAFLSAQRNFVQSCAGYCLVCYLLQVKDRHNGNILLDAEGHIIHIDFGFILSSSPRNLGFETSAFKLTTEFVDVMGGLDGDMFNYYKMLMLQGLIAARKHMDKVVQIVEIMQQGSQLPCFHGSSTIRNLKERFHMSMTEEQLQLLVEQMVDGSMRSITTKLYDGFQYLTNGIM

For `O=C(c1cc([C@H]2CCCN2c2cc(F)cc(F)c2)c2oc(N3CCOCC3)cc(=O)c2c1)N1CCOCC1`, the IC50 [1] was over 50 µM, the IC50 [2] was over 50 µM and the fraction unbound [3] was 0.19. The IC50 [4] was 0.0086 µM, the IC50 (Choline kinase alpha) was over 50 µM and the IC50 (Cytochrome P450 3A4) was over 30 µM. For the same compound, the IC50 [5] was 0.14 µM, the IC50 [6] was 0.014 µM and the IC50 [7] was over 50 µM. The IC50 [8] was over 50 µM, the bioavailability [9] was 29% and the Vd [10] was 1.2 L/kg. For the same compound, the hepatocyte CLint [11] was 68 µL/min/1e6 cells, the hepatocyte CLint [12] was 23 µL/min/1e6 cells and the IC50 [13] was over 50 µM.
